The source made the active and inactive calls. No cut-off for these calls is given here.
Tests used:
C-33-A = experiment: Ratio of IC50 for human C33A cells under oxic condition to IC50 for human C33A cells under hypoxic condition; type: functional
Summary of the method: (§1)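 Antiproliferative assay on the cell-line panel: 4 h drug exposure under 20% O₂ or anoxia (<20 ppm O₂), then sulforhodamine B staining after 5 days. HCR = IC50(oxic)/IC50(hypoxic), taken as the mean of intraexperiment ratios from 2−5 experiments.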

SiHa [1] = experiment: Cytotoxicity against human SiHa cells under hypoxic condition assessed as inhibition of cell proliferation after 4 hrs; type: functional, cell-based
Summary of the method: (§2)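 Log-phase monolayers were exposed to drug for 4 h, aerobic (20% O2) for line 5 and anoxic (<20 ppm O2) for line 4. Cell density was read by sulforhodamine B staining 5 days later. IC50 was interpolated as the concentration reducing density to 50% of same-plate controls; mean ± SEM of 3–9 experiments.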

SiHa [2] = experiment: Cytotoxicity against human SiHa cells under oxic condition assessed as inhibition of cell proliferation after 4 hrs; type: functional, cell-based; summary of the method: as §2
HT-29 [3] = experiment: Cytotoxicity against human HT-29 cells under oxic condition assessed as inhibition of cell proliferation after 4 hrs by SRB method; type: functional, cell-based; details: HT-29, 4 h
Summary of the method: (§3)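 Log-phase monolayers were exposed 4 h under 20% O₂ or anoxia (<20 ppm O₂), then stained with sulforhodamine B 5 days later. IC50, interpolated as the concentration reducing cell density to 50% of same-plate controls, is given as mean of 3−9 experiments. HCR = IC50(oxic)/IC50(hypoxic), taken as the mean of intraexperiment ratios from 3−6 experiments.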

[4] = Ratio of IC50 for human H1299 cells under oxic condition to IC50 for human H1299 cells under hypoxic condition; type: functional; summary of the method: as §1
A549 = experiment: Ratio of IC50 for human A549 cells under oxic condition to IC50 for human A549 cells under hypoxic condition; type: functional; summary of the method: as §1
HCT-116 = experiment: Ratio of IC50 for human HCT116 cells under oxic condition to IC50 for human HCT116 cells under hypoxic condition; type: functional; summary of the method: as §1
HT-29 [5] = experiment: Cytotoxicity against human HT-29 cells under hypoxic condition assessed as inhibition of cell proliferation after 4 hrs by SRB method; type: functional, cell-based; details: HT-29, 4 h; summary of the method: as §3
HT-29 [6] = experiment: Ratio of IC50 for human HT-29 cells under oxic condition to IC50 for human HT-29 cells under hypoxic condition; type: functional; summary of the method: as §3
NCI-H460 [7] = experiment: Ratio of IC50 for human H460 cells under oxic condition to IC50 for human H460 cells under hypoxic condition; type: functional; summary of the method: as §1
HT-29 [8] = experiment: Cytotoxicity against human HT-29 cells under oxic condition after 4 hrs by clonogenic assay; type: functional, cell-based
Summary of the method: (§4)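 Cells were exposed to drug in duplicate for 4 h at 37 °C, either aerobic (95% air, 5% CO₂) or in an anaerobic chamber (<0.001% O₂). Medium was αMEM + 10% FCS with added glucose (final 17 mmol/L) and 200 μmol/L 2′-deoxycytidine. Cells were then trypsinized and plated; colonies >50 cells were counted after 14 days (methylene blue). C10 = concentration giving 10% survival vs controls; HCR = C10(oxic)/C10(hypoxic).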

HT-29 [9] = experiment: Cytotoxicity against human HT-29 cells under hypoxic condition after 4 hrs by clonogenic assay; type: functional, cell-based; summary of the method: as §4
SiHa [10] = experiment: Antitumor activity against human SiHa cells xenografted in immunocompromized gamma irradiated mouse assessed as number of colony forming cells per gram of tumor tissue at 13 umol/kg, iv tumor excised post 18 hrs followed by culturing for 14 days; type: functional
Summary of the method: (§5)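 SiHa tumours grown subcutaneously in male mice from 10⁷ cultured cells; randomized at 8−10 mm mean diameter. Compound in phosphate-buffered saline with 4 equiv sodium bicarbonate, given via tail vein at the stated dose, alone or 5 min after 15 Gy whole-body cobalt-60 γ irradiation. Tumours excised 18 h after dosing, cells cultured 14 days for clonogens. Groups of 3 (drug alone) or 5 (radiation + drug).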

SiHa [11] = experiment: Antitumor activity against human SiHa cells xenografted in immunocompromized gamma irradiated mouse assessed as log cell kill at 13 umol/kg, iv tumor excised post 18 hrs followed by culturing for 14 days under hypoxic condition; type: functional
Summary of the method: (§6)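 Male immunocompromised mice bearing subcutaneous tumours (10^7 cultured cells), randomized at 8–10 mm mean diameter. Compound in PBS with 4 equiv sodium bicarbonate given iv (tail vein), alone or 5 min after 15 Gy whole-body cobalt-60 γ-irradiation, which sterilizes oxygenated cells. Tumours excised 18 h after dosing and plated for clonogens for 14 days. n = 3 (vehicle or compound alone) or 5 (irradiated groups).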

SiHa [12] = experiment: Antitumor activity against human SiHa cells xenografted in immunocompromized mouse assessed as number of colony forming cells per gram of tumor tissue at 13 umol/kg, iv tumor excised post 18 hrs followed by culturing for 14 days; type: functional; summary of the method: as §5
HT-29 [13] = experiment: Ratio of C10 for human HT-29 cells under oxic condition to C10 for human HT-29 cells under hypoxic condition by clonogenic assay; type: functional; summary of the method: as §4
SiHa [14] = experiment: Cytotoxicity against human SiHa cells under oxic condition after 4 hrs by clonogenic assay; type: functional, cell-based; summary of the method: as §4
SiHa [15] = experiment: Cytotoxicity against human SiHa cells under hypoxic condition assessed as after 4 hrs by clonogenic assay; type: functional, cell-based; summary of the method: as §4
NCI-H460 [16] = experiment: Antitumor activity against human H460 cells xenografted in immunocompromized gamma irradiated mouse under hypoxic condition assessed as log cell kill at 75 umol/kg, iv tumor excised post 18 hrs followed by culturing for 14 days; type: functional; summary of the method: as §6
SiHa [17] = experiment: Antitumor activity against human SiHa cells xenografted in immunocompromized mouse assessed as number of colony forming cells per gram of tumor tissue at 42 umol/kg, iv tumor excised post 18 hrs followed by culturing for 14 days; type: functional; summary of the method: as §5
NCI-H460 [18] = experiment: Toxicity in human H460 cells xenografted immunocompromized mouse at 75 umol/kg, iv; details: in vivo
SiHa [19] = experiment: Antitumor activity against human SiHa cells xenografted in immunocompromized gamma irradiated mouse assessed as log cell kill at 42 umol/kg, iv tumor excised post 18 hrs followed by culturing for 14 days under hypoxic condition; type: functional; summary of the method: as §6
SiHa [20] = experiment: Antitumor activity against human SiHa cells xenografted in immunocompromized gamma irradiated mouse assessed as number of colony forming cells per gram of tumor tissue at 42 umol/kg, iv tumor excised post 18 hrs followed by culturing for 14 days; type: functional; summary of the method: as §5

| Structure (SMILES) | Ratio IC50 (C-33-A) | IC50 (SiHa [1]) [nM] | IC50 (SiHa [2]) [µM] | IC50 (HT-29 [3]) [µM] | Ratio IC50 [4] | Ratio IC50 (A549) | Ratio IC50 (HCT-116) | IC50 (HT-29 [5]) [nM] | Ratio IC50 (HT-29 [6]) | Ratio IC50 (NCI-H460 [7]) | Activity (SiHa [14]) | Activity (SiHa [15]) | further results |
| --- | --- | --- | --- | --- | --- | --- | --- | --- | --- | --- | --- | --- | --- |
| COc1cc2cc(C(=O)N3CC(COS(=O)(=O)Cc4ccccc4)c4c3cc([N+](=O)[O-])c3cc(S(N)(=O)=O)ccc43)[nH]c2c(OC)c1OC (stereo not given) | 177 | 180 | 13 | 35 | 226 | 20 | 193 | 42 | 1010 | 0.67 | – | – | – |
| COc1ccc(/C=C/C(=O)N2CC(COS(=O)(=O)Cc3ccccc3)c3c2cc([N+](=O)[O-])c2cc(C(N)=O)ccc32)cc1 (stereo not given) | 184 | 46 | 2.1 | 7 | 644 | 34 | 403 | 170 | 40 | 104 | – | – | Activity (HT-29 [8]): Active; Activity (HT-29 [9]): Active; log10cfu (SiHa [10]): 4.3; LCK (SiHa [11]): 1.16; log10cfu (SiHa [12]): 6.87; Ratio (HT-29 [13]): 4090 |
| COc1cc2cc(C(=O)N3CC(COS(=O)(=O)Cc4ccccc4)c4c3cc([N+](=O)[O-])c3cc(C(N)=O)ccc43)[nH]c2c(OC)c1OC (stereo not given) | 76 | 180 | 0.99 | 9.2 | 86 | 6.7 | 13 | 16 | 1370 | 32 | Active | Active | – |
| NC(=O)c1ccc2c3c(cc([N+](=O)[O-])c2c1)N(C(=O)c1cc2cc(OCCO)ccc2[nH]1)CC3COS(=O)(=O)Cc1ccccc1 (stereo not given) | 93 | 240 | 18.5 | 22 | 255 | 38 | 127 | 220 | 105 | >114 | Active | Active | – |
| COc1cc2cc(C(=O)N3CC(COS(C)(=O)=O)c4c3cc([N+](=O)[O-])c3cc(S(=O)(=O)NCCOP(=O)(O)O)ccc43)[nH]c2c(OC)c1OC (stereo not given) | – | – | – | – | – | – | – | – | – | – | – | – | LCK (NCI-H460 [16]): 0.6; log10cfu (SiHa [17]): 7.15; Activity (NCI-H460 [18]): Non-toxic; LCK (SiHa [19]): 0.6; log10cfu (SiHa [20]): 4.38 |

Reference: ChEMBL document CHEMBL2163287, “Nitro seco analogues of the duocarmycins containing sulfonate leaving groups as hypoxia-activated prodrugs for cancer therapy” (J Med Chem, 2012)
